Results on one substance are retold here after PMC4834512 (Innate Immunity, 2016).

For one series, the system named is LPS from E. coli. Put plainly: LPS inactivation by PMB in plasma, LAL test. Type of series: biochemical, Escherichia coli. Particulars: 5 ng/ml LPS from E. coli, fresh human heparinized plasma, 60 min 37℃. In outline: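 Fresh human heparinized plasma spiked with E. coli LPS (5 or 0.5 ng/ml) was incubated with test compound at 0, 10, 100, 250, 500 and 1000 ng/ml for 60 min at 37℃ in pyrogen-free glass vials. Endotoxin activity was read by kinetic chromogenic LAL test. ENC50 is the concentration reducing activity by 50% relative to LPS-spiked plasma without test compound.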

Series [1] deals with plasma proteins. Particulars: assumed value from the literature; cited from earlier work.
Series [2] concerns plasma proteins. It is filed as in vitro ADME, human. The procedure, abridged: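 Fresh citrate-anticoagulated plasma from three donors was spiked with 1 µg/ml test compound. Aliquots were centrifuged (10,000 g, 20 min) through ultrafiltration membranes of 10, 30, 50 or 100 kDa MMCO, and filtrates were stored at −20℃. Drug in filtrates was measured by competitive ELISA (detection limit 1 ng/ml; samples diluted into 0–100 ng/ml range). Total protein was measured by automated analyser. The same filtration was run in 0.9% NaCl to check binding to the filter.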

Where “and” joins values, the source holds several entries; their conditions need not be identical. Equal values may be shown once. Some results are limits rather than exact numbers.

Regarding Polymyxin B [PMB], the “ENC50 (endotoxin neutralizing concentration)” value in the series with LPS from E. coli is 381 ng/mL and < 400 ng/mL. Moreover, the “Plasma protein binding of PMB” value with plasma proteins [1] is “up to 90%”. Besides, the “PMB % of + control in filtrate” value in the series with plasma proteins [2] (100 kDa MMCO, citrate plasma, 1 µg/ml PMB, ultrafiltration 10,000 g 20 min, ELISA, mean ± SD n = 3) came out at 25 ± 13%. For the same substance, the “PMB-content of filtrates compared with a PMB-solution without plasma” value with plasma proteins [2] (membranes with smaller pores than 100 kDa MMCO (10, 30, 50 kDa)) is listed as < 10%.
